Assay outcomes from PubChem BioAssay.
A selection: hits, their analogues and other compounds. The true share with any hit is near 2.6%.
PvdQ inh = P. aeruginosa PvdQ acylase inhibitors, primary screen, biochemical, fluorescence, plate reader and imaging, single point | PvdQ acylase [Pseudomonas aeruginosa LESB58] | purified PvdQ acylase | inhibition, % at 10 µM | 340,000 compounds, 0.063% hits | AID 488965, 2010; in the data active = inhibition above about 30%, passing the limit was not always enough;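 note: 0% = vehicle neutral wells and 100% = reference inhibitor wells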
SR-BI DiI inh = inhibitors of SR-BI mediated HDL lipid uptake, primary screen, ldlA[mSR-BI] cells, fluorescence, single point. Scavenger receptor class B member 1 (Mus musculus), Q61009. ldlA[mSR-BI] CHO cells, DiI-HDL uptake fluorescence, 3 h. inhibition, % at 12.5 µM. 320,000 compounds, 0.96% hits. AID 488896, 2010;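 active = mean replicate inhibition of at least 70% and a set share of replicates each scoring 70 or more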;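 note: 0% = median of neutral control wells and 100% = median of positive control wells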
dFosB act-1 = activators of delta FosB homodimer, primary screen, biochemical, fluorescence polarization, TAMRA-CDK5 oligo, single point; Protein FosB (Mus musculus), P13346; purified delta FosB; percent of positive-control signal above neutral wells; activation, % at 25 µM; 340,000 compounds, 0.99% hits; AID 493131, 2011;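 active = mean activation above about 17%, with every replicate also reaching it, limit read from the data, passing the limit was not always enough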
Target sequence (P13346 whole entry, looked up): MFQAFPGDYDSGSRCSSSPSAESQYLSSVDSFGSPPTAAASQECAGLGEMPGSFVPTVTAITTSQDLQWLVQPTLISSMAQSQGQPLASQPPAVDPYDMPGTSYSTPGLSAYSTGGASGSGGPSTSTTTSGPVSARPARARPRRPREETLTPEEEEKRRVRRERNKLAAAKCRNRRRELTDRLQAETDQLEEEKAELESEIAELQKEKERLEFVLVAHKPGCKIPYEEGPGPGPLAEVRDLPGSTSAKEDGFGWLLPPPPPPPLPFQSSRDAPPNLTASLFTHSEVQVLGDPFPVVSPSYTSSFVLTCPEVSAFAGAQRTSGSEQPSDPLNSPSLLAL
rRNA inh HTS = reduced GFP signal of wild-type E. coli, primary screen, bacterial rRNA inhibitor project, GFP/RFP fluorescence, OD600, single point. 350,000 compounds, 1.6% hits. GFP signal change (wild-type ribosome), % (test concentration not listed). E. coli WT GFP vs humanized-ribosome RFP mutants, 24 h; hits give low values; DMSO median 0, no signal -100;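 active = significant combined selectivity score with lowered wild-type GFP, culture density cut under 30%, mutant RFP and density less affected; inactive = any of these conditions unmet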
Xi reactivation = activators of inactive X chromosome reactivation, primary screen, imaging, XiGFP fibroblasts, GFP high-content imaging, set 2. XiGFP mouse fibroblasts, % GFP-positive cells imaging, 3 d; cells co-treated with 5-aza-dC sensitizer; scaled so ellipticine positive control = 100%. activation, % at 7.58 µM. 360,000 compounds, 0.055% hits. AID 743238, 2013;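 active = mean normalized replicate activation at least 10% and every replicate at or above 10%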;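 note: 0% = median of on-plate neutral control wells and 100% = ellipticine 6 µM median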
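System: XiGFP fibroblasts, SV40-immortalized. Medium: DMEM plus 5-aza-dC sensitizer. Doses: single point. Timing: 3 d treatment, 15 min room-temperature fixation. Control set: ellipticine 6 µM.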
SR-BI DiI-HDL act = activators of SR-BI mediated DiI-HDL uptake, primary screen, ldlA[mSR-BI] CHO cells, DiI fluorescence; 3 h; 100 = double the neutral-control signal; activation, % at 12.5 µM; 320,000 compounds, 0.096% hits; AID 504775, 2011;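 active = mean replicate activation of at least 60% and every replicate at or above 60%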;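 note: 0% = median plate neutral-control signal and 100% = twice that signal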
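Assay system: LDL receptor-deficient CHO ldlA cells overexpressing murine SR-BI / Medium: BSA-supplemented, HEPES-buffered Ham's F12, pH 7.4 / Probe or stimulus: DiI-labelled HDL at 10 µg/mL final / Timing: compound with DiI-HDL co-incubation, 3 h at 37 °C / Technique: bottom-read cell fluorescence after medium removal, ex 550/em 595 nm / Measure: HDL uptake via cellular fluorescence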
dFosB act-2 = activators of mouse delta FosB DNA binding, confirmation, biochemical, fluorescence polarization, TAMRA-CDK5 oligo, cherry-picked samples. purified delta FosB; normalised: neutral wells 0, positive control 100. 2,400 tested, under 10 active. shares compounds with dFosB act-1. activation, % at 24.9 µM;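 active = highest replicate activation at or above 34% and every replicate reaching that threshold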;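 note: higher polarization means more probe DNA bound by delta FosB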
* = called active by the depositor.

Screening Cc1ccccc1/C=C/C(=O)c1ccc([N+](=O)[O-])o1 returned rRNA inh HTS -55.2 and Xi reactivation 1.7.
`COc1ccc(NS(=O)(=O)c2cccc(C(=O)NN=Cc3ccc(O)c(OC)c3)c2)cc1` gave PvdQ inh 2.4, SR-BI DiI inh 20.8, dFosB act-1 8.3, rRNA inh HTS -5.7, Xi reactivation 0.0 and SR-BI DiI-HDL act -20.8.
`O=C(C[C@H]1C=C[C@@H](NC(=O)Cc2ccccn2)[C@H](CO)O1)NCCCN1CCOCC1` gave rRNA inh HTS -3.4 and Xi reactivation 0.1.
For COc1ccc(/C=C2/SC(=O)N(CC(=O)NCCC(C)C)C2=O)cc1OC the results were PvdQ inh 2.8, SR-BI DiI inh 16.8, dFosB act-1 17.0*, Xi reactivation 0.0, SR-BI DiI-HDL act -16.8 and dFosB act-2 4.6.
O=C(Nc1nc2ccc(SC(F)F)cc2s1)c1ccc(NS(=O)(=O)c2ccc(F)c(F)c2)cc1 was read as PvdQ inh 10.3, SR-BI DiI inh 43.5, dFosB act-1 38.2*, rRNA inh HTS -16.9, Xi reactivation 0.0, SR-BI DiI-HDL act -43.5 and dFosB act-2 5.0.
Screening Nc1ccc(S(=O)(=O)Nc2nccc(/C=C/c3ccccc3F)n2)cc1 returned PvdQ inh -8.1, SR-BI DiI inh 12.3, dFosB act-1 25.9*, rRNA inh HTS 2.8, Xi reactivation 0.0, SR-BI DiI-HDL act -12.3 and dFosB act-2 2.6.
Screening Cc1ccc2[nH]c(=O)c(-c3nc4cc(C)ccn4c3NCc3ccco3)cc2c1 returned PvdQ inh -7.6, SR-BI DiI inh -22.6, dFosB act-1 32.3*, SR-BI DiI-HDL act 22.6 and dFosB act-2 -5.4.
CC(C)CC#Cc1cnc2c(c1)C(=O)N([C@H](C)CO)C[C@@H](C)[C@@H](CN(C)C(=O)c1ccccc1F)O2 was read as rRNA inh HTS 2.2 and Xi reactivation 0.2.
For O=C(Nc1ccc(Cl)c(Cl)c1)c1ccc(Cn2c(=O)[nH]c3ccsc3c2=O)cc1 the results were PvdQ inh 0.6, SR-BI DiI inh 20.6, dFosB act-1 21.6*, rRNA inh HTS 2.6, Xi reactivation -0.2, SR-BI DiI-HDL act -20.6 and dFosB act-2 1.6.
For CC1CCCC(NC(=O)c2ccc3c(c2)N(Cc2ccccc2)C(=O)CS3=O)C1C (stereo not given) the results were PvdQ inh -8.2, SR-BI DiI inh -6.5, dFosB act-1 -22.9, rRNA inh HTS -10.3, Xi reactivation 0.1 and SR-BI DiI-HDL act 6.5.
O=C(c1cc(-c2cccc(Cl)c2)on1)N1CCN(c2ccc(F)cc2)CC1 was read as PvdQ inh -1.5, SR-BI DiI inh -11.9, dFosB act-1 21.0*, rRNA inh HTS 15.1, Xi reactivation 0.0, SR-BI DiI-HDL act 11.9 and dFosB act-2 -5.0.
For O=C(CC1SC(=O)N(Cc2cccc3ccccc23)C1=O)Nc1nccs1 (stereo not given) the results were PvdQ inh -12.7, SR-BI DiI inh 19.5, dFosB act-1 14.5 and SR-BI DiI-HDL act -19.5.
For Cc1ccc(NC(=O)CSC2=C(C#N)C(c3ccc4c(c3)OCO4)CC(=O)N2)cc1C (stereo not given) the results were PvdQ inh -12.3, SR-BI DiI inh -4.8, dFosB act-1 46.5*, rRNA inh HTS 1.2, SR-BI DiI-HDL act 4.8 and dFosB act-2 2.8.
